Measurements from different studies.
Compare with care: the assays were run in different laboratories.
Target: Serine/threonine-protein kinase TBK1 (TBK1, Homo sapiens, UniProt Q9UHD2)
Residues used in one study (Q9UHD2 1-729): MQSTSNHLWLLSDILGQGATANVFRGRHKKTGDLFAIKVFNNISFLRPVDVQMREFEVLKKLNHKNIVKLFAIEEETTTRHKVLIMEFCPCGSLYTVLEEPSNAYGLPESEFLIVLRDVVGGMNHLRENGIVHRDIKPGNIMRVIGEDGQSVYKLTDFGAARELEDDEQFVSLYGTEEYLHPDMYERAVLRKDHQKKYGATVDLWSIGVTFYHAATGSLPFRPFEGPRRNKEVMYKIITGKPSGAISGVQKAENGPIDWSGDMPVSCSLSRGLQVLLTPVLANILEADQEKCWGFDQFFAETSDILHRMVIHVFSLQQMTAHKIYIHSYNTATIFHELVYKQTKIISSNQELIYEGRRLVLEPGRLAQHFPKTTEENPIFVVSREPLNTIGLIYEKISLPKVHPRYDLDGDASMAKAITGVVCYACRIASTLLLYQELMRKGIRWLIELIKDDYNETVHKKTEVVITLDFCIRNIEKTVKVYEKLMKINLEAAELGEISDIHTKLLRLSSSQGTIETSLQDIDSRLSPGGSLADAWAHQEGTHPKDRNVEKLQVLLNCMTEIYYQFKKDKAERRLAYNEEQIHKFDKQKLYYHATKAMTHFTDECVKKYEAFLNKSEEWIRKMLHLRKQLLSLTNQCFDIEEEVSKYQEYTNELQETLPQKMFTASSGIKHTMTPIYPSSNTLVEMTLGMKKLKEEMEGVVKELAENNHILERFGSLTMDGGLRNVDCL

For `C#Cc1n[nH]c2c(-c3cn([C@@H](C)c4ccccc4)c(=O)[nH]c3=O)cc(F)cc12`, the inhibition was 4.4% (enzyme activity; inhibitor; 0.1 µM).
With `Cc1nn(C)cc1-c1nc2c(N3CCN(Cc4ccc(Cl)cc4)CC3)c(Cl)cnc2[nH]1` the remaining binding was 90% (binding; competition with immobilised ligand; 1 µM).
With `Cn1cc(-c2cccc(N3CCc4c(sc5c4CC(C)(C)C5)C3=O)c2CO)cc(Nc2ccncn2)c1=O` the inhibition was 4% (enzyme activity; inhibitor; 1 µM).
With `CC(C)(C)c1cc(C=C(C#N)C#N)cc(Br)c1O` the remaining activity was 90.2% (enzyme activity; inhibitor; 0.5 µM).
`Cn1cncc1[C@](O)(COc1ccc(C#N)cc1-c1ccc(OC(F)(F)F)cc1)c1ccc(C#N)cc1` has a remaining binding of 100% (cell-free assay; competition with immobilised ligand; 1 µM).
For `Cn1cc(-c2cc(F)cc(N3CCn4c(cc5c4CCCC5)C3=O)c2CO)cc(Nc2ccc(N3CCN(C4COC4)CC3)cn2)c1=O`, the inhibition was 18% (enzyme activity; inhibitor; 0.1 µM).
With `N#CC1(c2ccccn2)CCN(Cc2cc(C(=O)O)c(=O)n3ccccc23)CC1` the remaining binding was 98% (cell-free assay; competition with immobilised ligand; 1 µM).
`C#Cc1n[nH]c2c(-c3cn(C(C)c4ccccn4)c(=O)[nH]c3=O)cc(F)cc12` (centres unmarked) has an inhibition of 6.5% (enzyme activity; inhibitor; 1 µM).
`COc1ncccc1-c1cnn2ccc(N3CCN(C(=O)OC(C)C)CC3)nc12` gave a remaining binding of 78% (binding; competition with immobilised ligand; 1 µM).
`COc1cc(Nc2ncc(F)c(Nc3ccc4c(n3)NC(=O)C(C)(C)O4)n2)cc(OC)c1OC` has an inhibition of 100% (binding; 10 µM).
`O=c1[nH]c2ccccc2n1C1CCN(Cc2ccc(-c3[nH]c4cc5ncnc5cc4nc3-c3ccccc3)cc2)CC1` has a remaining signal of 92.7% (cell-free assay; 0.5 µM).
